ChEMBL document CHEMBL1932940, “Xanthohumol induces apoptosis in human malignant glioblastoma cells by increasing reactive oxygen species and activating MAPK pathways” (J Nat Prod, 2011)
Active and inactive are the calls of the source. The rule behind the calls is not given here.

Tests used:
U-87 MG = experiment: Induction of cell cycle arrest in human U87MG cells assessed as accumulation at G0/G1 phase at 1 to 20 uM after 48 hrs by flow cytometric analysis; type: functional, cell-based; details: U-87MG ATCC
How it was run: (§1)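 2 × 10^5 cells per dish exposed 48 h (1−20 μM per legend); harvested, fixed in cold 70% ethanol at −20 °C, stained with propidium iodide plus RNase A (100 U/mL) 30 min at room temperature; percentage in G1, S, G2/M by flow cytometry. Three experiments in triplicate.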

T98G [1] = experiment: Induction of apoptosis in human T98G cells assessed as decrease in Bcl-2 expression at 20 uM after 48 hrs by Western blot analysis in presence of 5 mM NAC; type: functional, cell-based
How it was run: (§2)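 T98G exposed to 20 μM for various times (0−48 h), NAC 5 mM where stated. Total lysates, or digitonin-permeabilized cytosolic and mitochondrial fractions (10000g, 15 min, 4 °C) for cytochrome c, blotted for caspase-3, caspase-9, PARP (1:1000), Bcl-2 (1:500), cytochrome c; β-actin loading control; ECL detection. Three experiments.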

[2] = biological target: T1, Mitogen-activated protein kinase; ERK1/ERK2 (Homo sapiens) (UniProt P27361+P28482); experiment: Induction of Erk1/2 phosphorylation in human T98G cells at 20 uM measured every 5 mins for 2 hrs by Western blot analysis; type: cell-based
How it was run: (§3)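 T98G exposed to 20 μM for 5−120 min or 24 h, with or without 5 mM NAC. Lysates (Tris/deoxycholate/SDS/IGEPAL with protease and phosphatase inhibitors) immunoblotted with anti-p-ERK, ERK1/2 (1:1000), p-p38, p38; ECL detection; phospho signals normalized to total ERK1/2 or p38. Three experiments.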

T98G [3] = experiment: Induction of cell cycle arrest in human T98G cells assessed as accumulation at G2/M phase at 1 to 20 uM after 48 hrs by flow cytometric analysis; type: functional, cell-based; how it was run: as §1
[4] = biological target: Mitogen-activated protein kinase 9 (Homo sapiens) (UniProt P45984); experiment: Induction of JNK phosphorylation in human T98G cells at 20 uM after 30 to 60 mins for 2 hrs by Western blot analysis; type: cell-based
T98G [5] = experiment: Induction of apoptosis in human T98G cells assessed as increase in subG1 population after 24 to 48 hrs by propidium iodide staining based flow cytometric analysis; type: functional, cell-based
How it was run: (§4)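 Cells treated 1−50 μM for 24 or 48 h, washed in PBS, resuspended in 0.1% sodium citrate, 0.1% Triton X-100, 50 μg/mL propidium iodide, 30 min at 4 °C in dark. Nuclei analyzed by flow cytometry, DNA on log scale, debris gated out; percent hypodiploid (sub-G1) nuclei reported. Three experiments in triplicate.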

T98G [6] = experiment: Induction of apoptosis in human T98G cells assessed as decrease in Bcl-2 expression at 20 uM by Western blot analysis; type: functional, cell-based; details: TDE = time-dependent effect; how it was run: as §2
[7] = biological target: T2, MAP kinase p38 (Homo sapiens) (UniProt O15264+Q15759+Q16539+P53778); experiment: Induction of p38 phosphorylation in human T98G cells at 20 uM after 30 to 60 mins for 2 hrs by Western blot analysis; type: cell-based; how it was run: as §3
[8] = biological target: T1, Mitogen-activated protein kinase; ERK1/ERK2 (Homo sapiens); experiment: Induction of Erk1/2 phosphorylation in human T98G cells at 20 uM measured every 5 mins for 2 hrs by Western blot analysis in presence of 5 mM of NAC; type: cell-based; how it was run: as §3
T98G [9] = experiment: Induction of apoptosis in human T98G cells assessed as cell death at 20 uM after 48 hrs by propidium iodide staining based flow cytometric analysis; type: functional
How it was run: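 T98G cells grown in DMEM with 10% heat-inactivated FBS and 2 mM L-glutamine at 37 °C, 5% CO2, then exposed 24–48 h (range 1–50 μM). Percent hypodiploid nuclei counted by flow cytometry, debris gated out. Three experiments in triplicate, mean ± SEM.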

T98G [10] = experiment: Anticancer activity against human T98G cells assessed as decrease in cell viability at 10 uM after 48 hrs by MTT assay; type: functional, cell-based
How it was run: (§5)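 Cells (T98G, U87-MG, NHA; 3 × 10^4 per well) plated, next day exposed to serial dilutions (1−50 μM) for 48 h at 37 °C, 5% CO2. MTT (5 mg/mL) added for 3 h; crystals solubilized in 50% DMF/20% SDS pH 4.5; OD at 620 nm. Viability = % of DMSO (0.1% final) controls. Means ± SEM, three experiments in triplicate.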

T98G [11] = experiment: Anticancer activity against human T98G cells assessed as decrease in cell viability after 48 hrs by MTT assay; type: functional, cell-based; how it was run: as §5
T98G [12] = experiment: Induction of apoptosis in human T98G cells assessed as increase in mitochondrial depolarization at 20 uM by […] fluorescence analysis; type: functional, cell-based; details: TDE = time-dependent effect
How it was run: (§6)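 T98G treated with 20 μM for 4−24 h (NAC 5 mM where stated), then loaded with 5 nM TMRE for 30 min at 37 °C; fluorescence by flow cytometry (FL-2); percentage of cells with depolarized mitochondria reported. Three experiments in triplicate (n = 3 for NAC set).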

[13] = biological target: T1, Mitogen-activated protein kinase; ERK1/ERK2 (Homo sapiens); experiment: Induction of Erk1/2 phosphorylation in human T98G cells at 20 uM measured after 24 hrs by Western blot analysis; type: cell-based; how it was run: as §3
T98G [14] = experiment: Induction of apoptosis in human T98G cells assessed as increase in mitochondrial depolarization at 20 uM after 24 hrs by […] fluorescence analysis; type: functional; how it was run: as §6
U-87MG ATCC = experiment: Anticancer activity against human U87MG cells assessed as decrease in cell viability at 50 uM after 48 hrs by MTT assay; type: functional, cell-based; how it was run: as §5
T98G [15] = experiment: Induction of apoptosis in human T98G cells at 20 uM after 48 hrs by flow cytometric analysis pretreated with 20 uM Erk inhibitor PD98059 for 30 mins; type: functional; design: scale not given: the % may be the effect or the level left
How it was run: (§7)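 T98G pretreated with PD98059 (20 μM, 30 min), SB203580 (5 μM, 1 h) or SP600125 (5 μM, 1 h), then exposed to 20 μM for 48 h; hypodiploid nuclei quantified by propidium iodide flow cytometry. Means ± SEM, three experiments in triplicate.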

[16] = biological target: T2, MAP kinase p38 (Homo sapiens); experiment: Induction of p38 phosphorylation in human T98G cells at 20 uM measured after 24 hrs by Western blot analysis; type: cell-based; how it was run: as §3
T98G [17] = experiment: Induction of apoptosis in human T98G cells at 20 uM after 48 hrs by flow cytometric analysis pretreated with 5 uM p38 inhibitor SB203580 for 1 hr; type: functional, cell-based; how it was run: as §7
T98G [18] = experiment: Induction of apoptosis in human T98G cells assessed as increase in cleaved PARP protein level at 20 uM after 24 hrs by Western blot analysis; type: functional, cell-based; how it was run: as §2
T98G [19] = experiment: Anticancer activity against human T98G cells assessed as decrease in cell viability at 20 uM after 48 hrs by MTT assay; type: functional, cell-based; how it was run: as §5
T98G [20] = experiment: Induction of apoptosis in human T98G cells assessed as decrease in mitochondrial depolarization at 20 uM after 24 hrs by […] fluorescence analysis in presence of 5 mM NAC; type: functional, cell-based; how it was run: as §6
T98G [21] = experiment: Induction of apoptosis in human T98G cells assessed as increase in cytosolic cytochrome c release at 20 uM after 8 hrs by Western blot analysis; type: functional, cell-based; how it was run: as §2
T98G [22] = experiment: Induction of apoptosis in human T98G cells after 48 hrs by propidium iodide staining-based flow cytometric analysis; type: functional, cell-based; how it was run: as §4

T1 sequence (P27361 whole entry, looked up): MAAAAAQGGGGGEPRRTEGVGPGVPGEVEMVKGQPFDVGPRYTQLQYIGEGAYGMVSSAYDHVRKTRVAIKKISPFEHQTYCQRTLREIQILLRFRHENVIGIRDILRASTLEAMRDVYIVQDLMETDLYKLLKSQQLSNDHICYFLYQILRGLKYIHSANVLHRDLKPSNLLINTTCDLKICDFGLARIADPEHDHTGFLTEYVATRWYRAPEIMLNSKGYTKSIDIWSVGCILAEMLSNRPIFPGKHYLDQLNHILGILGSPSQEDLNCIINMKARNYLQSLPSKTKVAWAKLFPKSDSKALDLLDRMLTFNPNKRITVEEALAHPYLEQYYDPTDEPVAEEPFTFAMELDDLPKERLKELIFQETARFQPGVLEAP
T1 sequence (P28482 whole entry, looked up): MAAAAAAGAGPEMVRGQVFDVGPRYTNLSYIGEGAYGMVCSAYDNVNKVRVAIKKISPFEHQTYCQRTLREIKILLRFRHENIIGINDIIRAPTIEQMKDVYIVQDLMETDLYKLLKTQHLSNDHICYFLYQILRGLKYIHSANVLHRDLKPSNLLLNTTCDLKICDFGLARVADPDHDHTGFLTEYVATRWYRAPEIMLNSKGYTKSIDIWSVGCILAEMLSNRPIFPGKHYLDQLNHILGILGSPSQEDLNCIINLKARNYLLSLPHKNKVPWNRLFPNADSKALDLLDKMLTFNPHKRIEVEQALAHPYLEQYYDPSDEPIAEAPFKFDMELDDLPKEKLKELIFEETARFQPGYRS
Sequence of Mitogen-activated protein kinase 9 (Homo sapiens) (P45984 whole entry, looked up): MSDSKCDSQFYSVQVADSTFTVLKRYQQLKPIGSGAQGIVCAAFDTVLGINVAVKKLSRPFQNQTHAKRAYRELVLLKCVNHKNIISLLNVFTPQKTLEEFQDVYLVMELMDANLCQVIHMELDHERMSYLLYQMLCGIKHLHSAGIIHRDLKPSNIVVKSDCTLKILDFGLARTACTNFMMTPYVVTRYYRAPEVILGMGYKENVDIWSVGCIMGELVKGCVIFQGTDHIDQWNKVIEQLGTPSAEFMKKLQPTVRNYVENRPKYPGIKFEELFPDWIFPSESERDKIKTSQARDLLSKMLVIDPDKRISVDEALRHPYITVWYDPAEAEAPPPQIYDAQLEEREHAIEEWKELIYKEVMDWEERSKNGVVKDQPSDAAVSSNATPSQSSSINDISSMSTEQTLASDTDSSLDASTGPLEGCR

COc1cc(O)c(CC=C(C)C)c(O)c1C(=O)/C=C/c1ccc(O)cc1 [XANTHOHUMOL]
Activity (U-87 MG): inactive | Activity (T98G [1]): inactive | Activity [2]: Active | Activity (T98G [3]): inactive | Activity [4]: inactive | Activity (T98G [5]): Dose-dependent effect | Activity (T98G [6]): tde | Activity [7]: Active | Activity [8]: inactive | Activity (T98G [9]): 40% | Activity (T98G [10]): Active | Activity (T98G [11]): Dose-dependent effect | Activity (T98G [12]): tde | Activity [13]: Active | Activity (T98G [14]): 50% | Activity (U-87MG ATCC): Active | Activity (T98G [15]): 50% | Activity [16]: inactive | Activity (T98G [17]): inactive | Activity (T98G [18]): Active | Activity (T98G [19]): Active | Activity (T98G [20]): inactive | Activity (T98G [21]): Active | Activity (T98G [22]): Dose-dependent effect
